In the array DNA melting data of Ke et al. (doi:10.1101/2024.01.08.574731):

Experiments:
[1] = folding enthalpy; higher = less favourable; fluorescence melt of hairpins on a sequencing array, two-state fit; details: sodium 0.088 M
How it was run: (§1)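 Folding enthalpy and melting temperature come from bootstrapped two-state fits to Cy3 fluorescence of library hairpins carrying annealed Cy3 and quencher oligos on a sequenced MiSeq flow cell. Imaging was done in 50 mM Na-HEPES pH 8.0, 25 mM NaCl, stepping by 2.5 °C up to 60 °C, and signals were normalised to pre-quench Cy3 and to control constructs. Results of four replicates were combined by inverse variance, and fitted temperatures were raised by 9.35 °C to match UV melts.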

[2] = melting temperature; fluorescence melt of hairpins on a sequencing array, two-state fit, raised by 9.35 °C to match UV melts; details: sodium 0.088 M
How it was run: as §1

Sequence	folding enthalpy [1] [kcal/mol]	Tm [2] [°C]
GCATAACGAAAGTTCTGC (((.(((....))).)))	-35.4	45.6
GCTTACGAAAGTAAGAGC ((((((....)))..)))	-18.5	45.4
GCAATCCGAAAGGACTGC (((.(((....))).)))	-17.6	49.8
GTCCGTGGAAACACGAAC ((.((((....)))).))	-21	39.7
GTTCAAGGAAACCTGAAC (((((.(....).)))))	-30.1	35.6
GAGGGAGGAAACTCCCCC (.(((((....))))).)	-10.5	41.9
GTCGGCCGAAAGGCGAC (((.(((....))))))	-21.9	67.2
GTCGTGGCGAAAGCCGAC (((..(((....))))))	-17.2	54.6
GATCGGAGTCCGATC ((((((...))))))	-38.6	54
GGACTTGGAAACGAGTTC (.(((.(....).))).)	-21.5	32.9
GCACTAGGAAACTAGTGC (((((((....)))))))	-36.2	62.8
GATCTGGATGCAGATC ((((((....))))))	-35.5	50.8
GTACAAACGAAAGTTTAC (((..(((....))))))	-8.86	22.1
GCTGACGAAAGTCTTAGC ((((((....)))..)))	-22.6	39.8
GTACTTGGAAACAAGTGC (.(((((....))))).)	-21.1	47.4
GATCAGCGATCTGATC ((((((....))))))	-19.5	50
GCATCCGAAAGGATCTGC ((((((....)))..)))	-17.1	46.5
GGAGGGTCGAAAGACTCC (((..(((....))))))	-14.3	39.5
GCTGCCGAAAGGCCTAGC ((((((....)))..)))	-14.2	41
GTGCTTGAAAAAGCAC ((((((....))))))	-27.9	63.3
GCTAGCGAAAGCTGAAGC ((((((....)))..)))	-15	43.1
GCCCATCGAAAGATTGGC (((.(((....))).)))	-27.3	47.8
GCCCGACGAAAGTCGGC (((.(((....))))))	-8.71	61.4
GTGCGATCGAAAGATCAC (((..(((....))))))	-18.2	44.4

Sequence	folding enthalpy [1] [kcal/mol]	Tm [2] [°C]
GCCCTGACGAAAGTCGGC (((..(((....))))))	-13.6	48.9
GATCCGTACGCGGATC ((((((....))))))	-39.5	63.5
GCAGTCGAAAGACGTTGC ((((((....)))..)))	-17	45.9
GGAACGACGAAAGTCTCC (((..(((....))))))	-10.9	27.6
GCCGTGCGAAAGCACAGC ((.((((....)))).))	-14	61.2
GGTAGCGGAAACGTTGCC ((.(.((....)).).))	-25.2	39.3
GAATGCGAAAGCAGCTTC ((((((....)))..)))	-23	39.7
GGGTGCGAAAGCACGCCC ((((((....)))..)))	-10.2	55.3
GATCTAAACATAGATC ((((((....))))))	-26.9	37
GATCAGGAACCTGATC ((((((....))))))	-35	54.5
CGGAACGGAAACGTACCG (((.(((....))).)))	-43.6	49.7
GGGGATGGAAACATTCCC (((.(((....))).)))	-40.9	51.6
GTGCTCGAAAGAGTTCAC ((((((....)))..)))	-13.6	34.6
GATCATCGTATGATC ((((((...))))))	-32.8	48.5
CGTACGGAAACGTCCACG ((((((....)))..)))	-12.1	30.2
GGAGCGCGAAAGCGTCC (((.(((....))))))	-13.9	52.1
GACAGCGAAAGCTCGGTC ((((((....)))..)))	-10.6	46.8
GCAATGCGAAAGCAAGGC ((..(((....)))..))	-18.7	43.7
GGTTGCTCGAAAGAGACC (((..(((....))))))	-13.4	29.6
GCCGATGGAAACACCGGC ((((.((....)).))))	-42.9	52.4
GGTGTCGAAAGACTCACC ((((((....)))..)))	-17.6	39.1
GTTCCCCGAAAGGGCAAC (((.(((....))).)))	-14.5	35.2
GGTATCGAAAGATACC ((((((....))))))	-43.2	62.1
GATCATATGCATGATC ((((((....))))))	-40.4	48.2

Sequence	folding enthalpy [1] [kcal/mol]	Tm [2] [°C]
GTACGCGAAAGCGTATAC ((((((....)))..)))	-9.55	49.2
GGTAACGAAAGTTTTACC ((((((....)))..)))	-9.8	29.7
GCTCCGCGAAAGCAAAGC (((..((....))..)))	-11	31.5
GTCGCCGAAAGGCCCGAC ((((((....)))..)))	-11.6	37.4
GCGGGACCCCGC ((((....))))	-26	67.8
GTCGGGAAACCGAC (((((....)))))	-24.2	66
GCTACAGGAAACTGTAAC (.(((((....))))).)	-12.8	30.3
GGTCTCGGAAACGAGGTC (..((((....))))..)	-15.9	38.2
GATAGACGAAAGTCAATC (((.(((....))).)))	-22.5	41.2
GAATTACGAAAGTATTC (((.(((....))))))	-13.5	31.1
GGCGAACGAAAGTTTGCC (((.(((....))).)))	-37	62.1
GCCGCGGGAAACCGCGAC (.(((((....))))).)	-10.8	59.7
GATCATACTCATGATC ((((((....))))))	-34	46.7
GCGGGCGTCCGC ((((....))))	-23.6	58.6
GACCACCGAAAGGTGTC (((.(((....))))))	-12.7	47.5
GAGTTCGAAAGAACTC ((((((....))))))	-38	66.2
GATCGCCCCTGCGATC ((((((....))))))	-33.6	67.2
GCGTTCCGAAAGGATCGC (((.(((....))).)))	-35.4	61.6
GGACCCACGAAAGTGTCC (((..(((....))))))	-14.4	36.4
GATCAGCGAAAGCTATC (((.(((....))))))	-12	32.6
GATCGGTGGCCCGATC ((((((....))))))	-37.6	57.1
GATCGCAGTTGCGATC ((((((....))))))	-41.1	68.6
GATCGCCGTTGCGATC ((((((....))))))	-53.2	66.2
GATTCCGAAAGGATATC ((((((....))).)))	-20.7	39.5

Sequence	folding enthalpy [1] [kcal/mol]	Tm [2] [°C]
CGCGGAAGATTCCGCG ((((((....))))))	-38.7	68.9
GTCACGGGAAACCGTGGC (.(((((....))))).)	-19	62.7
GCTATGCGAAAGCTTCGC ((.(.((....)).).))	-14.2	41.5
GATCTTAGCGAAGATC ((((((....))))))	-31.2	43.4
GCATTGCGAAAGCTAAGC ((.(.((....)).).))	-14.8	43.7
GATCGGCATGCCGATC ((((((....))))))	-44.7	67.4
GGGTTCGGAAACGGACTC (.((.((....)).)).)	-25.9	39.1
CGCGGAGAGTCCGCG ((((((...))))))	-27	69
GCTTCGCGAAAGCATAGC (((..((....))..)))	-14.5	36.3
GTCGAGTCGAAAGACGAC (((..(((....))))))	-10.7	47
GTACACGGAAACGTATAC (((.(((....))).)))	-23.8	33.6
GCGAAACGAAAGTTCGC (((.(((....))))))	-32.9	62.7
GATCGTTTCCACGATC ((((((....))))))	-40.5	54
TTACCGAAAGGTAA (((((....)))))	-16.7	50.4
GGCAGCGGAAACGCCACC ((..(((....)))..))	-13.9	36.6
ACACGGAAACGTGT (((((....)))))	-24	55.1
GATCGGACCGCCGATC ((((((....))))))	-39.9	54.6
GTCGTCGAAAGACGAGAC ((((((....)))..)))	-10.8	49.8
CGCAGGAAACTGCG (((((....)))))	-25.9	60.3
GCAGTGCGAAAGCGCCGC ((.(.((....)).).))	-17.9	52
GACATACGAAAGTACGTC (((.(((....))).)))	-27	42.5
